Experimental data from different studies.
Compare with care: the assays were run in different laboratories.
Target: Tyrosine-protein kinase receptor TYRO3 (TYRO3, Homo sapiens, UniProt Q06418)
One construct used (Q06418 41-890): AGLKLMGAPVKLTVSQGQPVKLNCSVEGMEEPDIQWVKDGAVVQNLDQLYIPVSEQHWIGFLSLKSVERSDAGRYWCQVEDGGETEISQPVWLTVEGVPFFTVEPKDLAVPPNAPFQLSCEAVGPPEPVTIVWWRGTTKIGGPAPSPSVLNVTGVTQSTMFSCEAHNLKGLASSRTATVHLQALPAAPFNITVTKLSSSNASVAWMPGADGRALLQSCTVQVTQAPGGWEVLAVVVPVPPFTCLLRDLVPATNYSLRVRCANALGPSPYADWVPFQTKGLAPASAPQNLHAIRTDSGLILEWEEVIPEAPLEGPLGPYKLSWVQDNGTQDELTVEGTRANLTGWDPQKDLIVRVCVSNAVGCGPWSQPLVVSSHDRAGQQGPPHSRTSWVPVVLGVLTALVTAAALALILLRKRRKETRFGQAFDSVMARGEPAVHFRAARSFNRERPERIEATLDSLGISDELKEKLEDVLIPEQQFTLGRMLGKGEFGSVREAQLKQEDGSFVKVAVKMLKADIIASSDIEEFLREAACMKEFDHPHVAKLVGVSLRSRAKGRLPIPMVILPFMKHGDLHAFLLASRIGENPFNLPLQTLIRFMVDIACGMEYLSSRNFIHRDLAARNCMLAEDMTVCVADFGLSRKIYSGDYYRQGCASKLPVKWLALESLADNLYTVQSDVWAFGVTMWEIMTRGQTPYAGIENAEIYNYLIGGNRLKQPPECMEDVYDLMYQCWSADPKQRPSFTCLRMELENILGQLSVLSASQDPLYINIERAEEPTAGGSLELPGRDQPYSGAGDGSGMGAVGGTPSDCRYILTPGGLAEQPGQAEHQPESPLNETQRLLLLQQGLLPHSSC

`CCS(=O)(=O)c1cc2cc(C[C@@](O)(CC(C)(C)c3ccc(F)cc3C(N)=O)C(F)(F)F)[nH]c2cn1` gave a remaining binding of 92% (cell-free assay, competition with immobilised ligand; 1 µM).
`CCCOc1ccc(OC)c(F)c1C(=O)c1ccc(C(=O)N[C@@H]2CNC[C@H]2NC(=O)c2ccc3[nH]ncc3c2)cc1` has a remaining activity of 51% (enzyme activity, inhibitor; 10 µM).
`CC(C)(O)[C@H]1CC[C@H](Nc2ccc3ncc(-c4cccc(C(F)(F)F)c4)n3n2)CC1` has a remaining activity of 22.3% (enzyme activity, inhibitor; 1 µM).
`CCCS(=O)(=O)Nc1ccc(F)c(C(=O)c2c[nH]c3ncc(-c4ccc(Cl)cc4)cc23)c1F` gave an inhibition of < 10% (enzyme activity, inhibitor; 1 µM).
With `CCOc1cc(-c2nncn2C)ccc1Nc1ncc2cc(C)nc(NCC(C)(C)C)c2n1` the inhibition was 19% (enzyme activity, inhibitor, FRET; 1 µM).
The remaining binding of `CCCOc1ccc([C@@H]2[C@@H](C(=O)O)[C@H](c3ccc4c(c3)OCO4)CN2CC(=O)Nc2c(CC)cccc2CC)cc1` is reported as 94% (cell-free assay, competition with immobilised ligand; 1 µM).
`Cc1ccc(NC(=O)c2ccc(C)c(C(F)(F)F)c2)cc1C#Cc1nn(C2CCC(O)CC2)c2ncnc(N)c12` (centres unmarked) gave a remaining signal of 2% (cell-free assay; 10 µM).
With `Cc1ccc(C(=O)Nc2ccc(CN3CCN(C)CC3)c(C(F)(F)F)c2)cc1C#Cc1cnc2cccnn12` the remaining signal was 73% (cell-free assay; 23.5 nM).
`N#CCCc1ccc2c(c1)-c1[nH]c3ccc([N+](=O)[O-])cc3c1CC(=O)N2` has a remaining signal of 94.8% (cell-free assay; 0.5 µM).
`Cc1c(C(=O)O)cc(-c2ccc(C3CCNCC3)cc2)c2ccc(-c3ccc(C(F)(F)F)cc3)cc12` has a remaining binding of 100% (cell-free assay, competition with immobilised ligand; 1 µM).
`O=C(Nc1cnn(-c2csc(C(=O)NC3COC3)c2)c1)Nc1ccccc1Cl` gave a remaining activity of 75.4% (enzyme activity, inhibitor; 5 µM).
The remaining activity of `COc1cc(Cl)c(C(=O)N[C@@H](CN[C@H]2CC[C@@H](N)CC2)Cc2ccc(C#N)cc2)cc1-c1ccc(CN[C@H](C)c2ccc(C)cc2)o1` is reported as 85% (enzyme activity, inhibitor; 1 µM).
With `CNC(=O)c1cc2c(Oc3ccc(NC(=O)C4(C(=O)Nc5ccc(F)cc5)CC4)cc3)ccnc2cc1OC` the inhibition was 100% (enzyme activity, inhibitor, radiometric; 1 µM).
`CCN(CC)CCNC(=O)c1c(C)[nH]c(/C=C2\C(=O)Nc3ccc(F)cc32)c1C` has an inhibition of 95% (cell-free assay; 10 µM).
`Nc1ncnc2occ(-c3ccc(NC(=O)Nc4cc(C(F)(F)F)ccc4F)cc3)c12` gave a remaining signal of 2% (cell-free assay; 20 µM).
With `O=C(O)c1cc(-c2ccc(C3CCNCC3)cc2)c2ccc(-c3ccc(C(F)(F)F)cc3)cc2c1` the remaining binding was 100% (cell-free assay, competition with immobilised ligand; 1 µM).
The ΔTm of `CN1CCC2(CC1)NC(=O)c1c(c3ccc(Cl)c(Cl)c3n1C)C2C#N` (racemic) is reported as 0.7 °C (thermal stability, DSF; 10 µM).
For `CC(C)(C)c1nc2c(s1)c1nc(N)ncc1c1ccc(NS(=O)(=O)c3c(F)cccc3F)c(F)c12`, the remaining activity was 91% (enzyme activity, inhibitor, radiometric; 1 µM).
With `O=C1Nc2ccc(Cl)cc2C1=Cc1cc(Cl)c(O)c(Cl)c1` the remaining signal was 94.9% (cell-free assay; 0.5 µM).
`Cn1c2c(c3ccc(Cl)c(Cl)c31)C(C#N)C1(CCNCC1)NC2=O` (racemic) has a ΔTm of -0.4 °C (thermal stability, DSF; 10 µM).
`Cc1ccc(Nc2nccc(N(C)c3ccc4c(C)n(C)nc4c3)n2)cc1S(N)(=O)=O` has an inhibition of 55% (cell-free assay; 10 µM).
`Cc1nc(N2CC[C@@H](O)C2)ncc1-c1cc(C(F)(F)F)cc2[nH]ncc12` gave a remaining binding of 66% (cell-free assay, competition with immobilised ligand; 1 µM).
`Cn1c2c(c3ccccc31)C(C#N)C(C)(C)NC2=O` (centres unmarked) gave a ΔTm of -0.1 °C (thermal stability, DSF; 10 µM).
`CCC(=O)N[C@H]1CC[C@@H](C(=O)N(C)c2ccc(-c3nc4ccccc4o3)cc2)C1` has a remaining binding of 92% (cell-free assay, competition with immobilised ligand; 1 µM).
`COc1cc2ncnc(Nc3ccc(Oc4ccccc4)c(C)c3C)c2cc1OC` has an inhibition of 25% (enzyme activity, inhibitor; 1 µM).
With `O=C(N1CCS(=O)(=O)CC1)N1C[C@H](c2ccc(OC(F)(F)F)cc2)C[C@H](c2nc(C3CC3)no2)C1` the remaining binding was 98% (cell-free assay, competition with immobilised ligand; 1 µM).
`Cn1c2c(Cl)c(Cl)ccc2c2cn[nH]c(=O)c21` has a ΔTm of 1 °C (thermal stability, DSF; 10 µM).
`Cn1cc(Cl)c2c(Oc3c(F)cc(Nc4cc(Cl)nc(N)n4)cc3F)ccnc21` gave a remaining binding of 80% (cell-free assay, competition with immobilised ligand; 0.1 µM).
The inhibition of `CN1CC(Oc2cnc(C#N)cc2-c2ccn3nc(NC(=O)C4CC4)cc3c2)C1` is reported as -2% (enzyme activity, inhibitor; 1 µM).
